CSN inh = inhibitors of CSN-mediated cullin deneddylation, primary screen, biochemical, fluorescence polarization, uHTS; 0.38% of 360,000 active; inhibition, % at 12.5 µM; Purified CSN, SCF-Nedd8-OG deneddylation; AID 651999, 2013;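 active = pattern-corrected inhibition above about 35%, with an unprinted fluorescence ratio check between 0.5 and 1.5, limit read from the data, passing the limit was not always enough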
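Material: human Csn5 produced in HEK293T cells; Input: enzyme 0.24 nM; Reagent: SCFSkp2-Nedd8OG substrate at 10 nM final; Dosing: 12.5 µM compound; Incubation: 90 min reaction at room temperature; Detection: fluorescence polarization of the substrate; Evaluation: % inhibition of substrate cleavage by Csn5; Control set: substrate-only high control, full reaction low control.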
rCAG binder = binders of r(CAG) RNA repeats, primary screen, biochemical, fluorescence; inhibition, % at 3 µM; 1.3% of 370,000 active; r(CAG) RNA repeat, TO-PRO-1 dye displacement fluorescence;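 active = inhibition above the plate cutoff, the mean of all test compounds on that plate plus 3 SD, cut at about 35% in these data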;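 also: higher means more dye released from RNA so lower well fluorescence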
LEDGF integ inh = blockers of LEDGF/p75-dependent integrase strand transfer – biochemical, TR-FRET, high throughput, primary screen; inhibition, % at 3.7 µM; HIV-1 integrase (with human LEDGF/p75); TR-FRET IN-LEDGF/p75 DNA integration, Eu/Cy5; 0.64% of 370,000 active; AID 743269, 2014;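 active = inhibition above the screen-wide mean plus 3 SD, cut at about 13% in these data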;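 also: signal is the Cy5 over europium emission ratio at 671 and 618 nm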
MBD2 DNA inh = inhibitors of MBD2 binding to methylated DNA, primary screen, biochemical, TR-FRET, DNA-binding domain, human. 0.31% of 370,000 active. Methyl-CpG-binding domain protein 2 (Homo sapiens), Q9UBB5. MBD2 binding to methylated oligonucleotide. inhibition, % at 4.4 µM. AID 686964, 2013; in the data active = inhibition above about 13%
ATG4B inh = ATG4B protease inhibitors, primary screen, biochemical, fluorescence, uHTS; 0.51% of 340,000 active; Cysteine protease ATG4B (Homo sapiens), Q9Y4P1; inhibition, % at 8.33 µM; ATG4B cleavage of LC3-PLA2, NBD-HPC fluorescence, 1 h; in the data active = inhibition above about 40%
UHRF1 binding = UHRF1 methylated DNA binding inhibitors, primary screen, counter-screen for MBD2 inhibitor project, biochemical, TR-FRET, human UHRF1, single concentration; UHRF1 binding to methylated oligo; inhibition, % at 4.4 µM; 0.75% of 370,000 active; in the data active = inhibition above about 21%;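 also: UHRF1 SRA domain binding a hemimethylated CpG hairpin DNA probe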
Target sequence (Q96T88 whole entry, looked up, the tested form may be a part): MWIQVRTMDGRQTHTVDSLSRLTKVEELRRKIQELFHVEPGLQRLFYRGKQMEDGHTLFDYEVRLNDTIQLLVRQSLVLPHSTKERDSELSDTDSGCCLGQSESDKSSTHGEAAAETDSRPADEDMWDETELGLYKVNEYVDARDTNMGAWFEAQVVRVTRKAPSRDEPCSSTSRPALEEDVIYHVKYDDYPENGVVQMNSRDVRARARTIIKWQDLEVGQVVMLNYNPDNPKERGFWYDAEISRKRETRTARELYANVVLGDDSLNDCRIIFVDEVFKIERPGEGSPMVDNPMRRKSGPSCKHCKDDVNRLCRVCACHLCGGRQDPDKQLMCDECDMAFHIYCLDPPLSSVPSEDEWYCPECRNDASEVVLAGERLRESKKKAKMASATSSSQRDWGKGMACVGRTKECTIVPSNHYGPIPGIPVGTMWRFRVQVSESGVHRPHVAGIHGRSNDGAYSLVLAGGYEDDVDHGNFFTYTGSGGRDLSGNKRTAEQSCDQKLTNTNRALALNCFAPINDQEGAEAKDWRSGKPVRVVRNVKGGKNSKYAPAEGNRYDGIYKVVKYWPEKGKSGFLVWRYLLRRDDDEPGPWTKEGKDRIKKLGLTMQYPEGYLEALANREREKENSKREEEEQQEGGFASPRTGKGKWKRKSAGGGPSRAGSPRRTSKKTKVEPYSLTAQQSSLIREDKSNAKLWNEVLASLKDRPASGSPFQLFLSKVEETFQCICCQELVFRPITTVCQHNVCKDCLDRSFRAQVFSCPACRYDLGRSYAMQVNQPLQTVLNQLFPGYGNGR
rCAG binder conf = small molecules binding CAG repeat RNA – biochemical, fluorescence, confirmation; 70% of 4,300 active; r(CAG) RNA repeat, TO-PRO-1 dye displacement fluorescence; shares compounds with rCAG binder; AID 652065, 2013; inhibition, % at 3 µM;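 active = inhibition above a per-plate cutoff, the mean inhibition of sample wells plus 3 SD, cut at about 35% in these data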;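 also: loss of TO-PRO-1 fluorescence as compound displaces dye from 1x1 AA loop RNA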
DNA CAG counter = displacement of TO-PRO-1 from CAG DNA duplex, counter-screen for rCAG RNA repeat binder project, biochemical, fluorescence, TO-PRO-1 dye, d(CAG) DNA oligo | shares compounds with rCAG binder | d(CAG) DNA oligo TO-PRO-1 dye displacement | inhibition, % at 3 µM | 94% of 4,300 active;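 active = inhibition above its plate's cutoff, the mean test-well inhibition plus 3 SD, cut at about 4.8% in these data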;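 also: hits displace the dye from DNA and so lower well fluorescence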
DNA CAG DR = inhibitors of DNA CAG/GTC TO-PRO-1 complex, dose response, counter-screen for rCAG RNA repeat binder project, biochemical, fluorescence, TO-PRO-1 dye | shares compounds with rCAG binder | DNA CAG/GTC duplex TO-PRO-1 dye displacement fluorescence | AID 686960, 2013 | IC50, µM | 20% of 250 active; in the data active = IC50 below about 10 µM
CSN deneddyl val = Csn5 deneddylation inhibitors, confirmation, biochemical, fluorescence polarization, single concentration, SCF-Nedd8OG substrate; 62% of 540 active; Csn5 deneddylation of SCF-Nedd8OG, 90 min; shares compounds with CSN inh; inhibition, % at 16.6 µM; in the data active = inhibition above about 50%
MMP-2 counter = MMP-2 protease inhibition counter-screen, confirmation, counter-screen for CSN deneddylation inhibitor project, biochemical, fluorescence, single concentration | AID 720655, 2013 | 33% of 540 active | recombinant MMP-2, FRET substrate fluorescence, 60 min | inhibition, % at 16.6 µM | shares compounds with CSN inh;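 active = corrected plate-normalized z-score of 5 or more, or -5 or less, or inhibition of 15% or more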
Thrombin counter = thrombin (bovine) inhibition, counter-screen for CSN hits; shares compounds with CSN inh; 49% of 540 active; inhibition, % at 16.6 µM; bovine thrombin cleavage of Ub4-pepOG, fluorescence polarization;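 active = inhibition at or above a set limit, with a fluorescence interference ratio between 0.5 and a set maximum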
UHRF1 ctr MBD2 = UHRF1 methylated DNA binding inhibitors, counter-screen for MBD2 inhibitor project, biochemical, TR-FRET, human UHRF1. UHRF1 binding to methylated oligonucleotide. inhibition, % at 4.4 µM. 25% of 1,000 active. shares compounds with MBD2 DNA inh; in the data active = inhibition above about 21%;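 also: UHRF1 SRA domain binding a labeled hemimethylated CpG hairpin DNA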
MBD2 DBD conf = inhibitors of MBD2 binding to methylated DNA, confirmation, biochemical, TR-FRET, DNA-binding domain, human. shares compounds with MBD2 DNA inh. TR-FRET MBD2-DBD binding to methylated oligonucleotide. inhibition, % at 4.4 µM. 26% of 1,000 active
IN multimer act = HIV-1 IN multimer formation enhancers, counter-screen for LEDGF/p75 integration inhibitor project, biochemical, TR-FRET | shares compounds with LEDGF integ inh | TR-FRET HIV-1 integrase multimerization | activation, % at 7.7 µM | 17% of 2,000 active | AID 1053131, 2014; in the data active = activation above about 8.9%
TR-FRET interf = TR-FRET optical interference artefacts, confirmation, artefact control for LEDGF/p75-dependent integration inhibitor project, biochemical, HIV-1 IN multimerization. shares compounds with LEDGF integ inh. TR-FRET optical interference counterscreen. inhibition, % at 7.7 µM. 2,000 tested, under 10 active. AID 1053135, 2014;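 active = inhibition above the mean over all tested compounds plus 3 SD, which no compound reached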
LEDGF integ conf = inhibitors of HIV-1 IN-LEDGF/p75 DNA integration, confirmation, biochemical, TR-FRET; AID 1053136, 2014; TR-FRET LEDGF/p75-dependent HIV-1 integration; inhibition, % at 3.7 µM; shares compounds with LEDGF integ inh; 36% of 2,000 active
Of the large screens only hits and unclear results are named; the others gave an inactive call (follow-up assays come after a bar, where shown). Only some compounds are listed: those with a hit (about 3.1% of all), similar ones and a draw of the others. Rule as the data show it, unless noted: active = inhibition above about 14%; inactive = the rest.

c1coc(-c2nnc3sc(Cc4cccs4)nn23)c1	CSN inh 35.3, rCAG binder 35.6, LEDGF integ inh 38.2, MBD2 DNA inh 18.7, UHRF1 binding 71.3 | rCAG binder conf inactive | DNA CAG counter 5.2 | UHRF1 ctr MBD2 inactive | MBD2 DBD conf inactive | IN multimer act inactive | TR-FRET interf inactive | LEDGF integ conf 17.6
COc1ccc(N2CCN(CCCNC(=O)CCOC(C)(C)C)CC2)cc1	none (no result: CSN inh, ATG4B inh)
O=C(CCN1C(=O)/C(=C/c2ccco2)SC1=S)Nc1ccc(C(=O)O)c(O)c1	CSN inh 52.0, rCAG binder 90.2, LEDGF integ inh 54.2, MBD2 DNA inh 20.7, UHRF1 binding 62.5 | rCAG binder conf 73.2 | DNA CAG counter 33.1 | DNA CAG DR 5.35 | CSN deneddyl val 73.0 | MMP-2 counter inactive | Thrombin counter inactive | IN multimer act 11.7 | TR-FRET interf inactive | LEDGF integ conf 40.0
Cc1ccc(S(=O)(=O)N/N=C/c2cc(Br)ccc2O)cc1	none
Cc1n[nH]c(=O)c2c(NC(=O)CSc3c(Cl)cccc3Cl)oc(C)c12	none
CCOc1ccc(-n2ccnc(SCC(=O)NCCc3ccccc3)c2=O)cc1	none
CCOC(=O)c1[nH]c2ccc(F)cc2c1NC(=O)c1cc(OC)c(OC)c(OC)c1	none
CC(=O)Nc1ccc(S(=O)(=O)/N=C2/NC(=O)/C(=C\c3ccco3)S2)cc1	rCAG binder 57, LEDGF integ inh 23, UHRF1 binding 31 | rCAG binder conf inactive | DNA CAG counter 11 | IN multimer act inactive | TR-FRET interf inactive | LEDGF integ conf inactive
CS(=O)(=O)N(Cc1ccc(C(=O)N2CCc3ccccc3C2)cc1)c1ccccc1	none
O=[N+]([O-])c1ccccc1NC(=S)N/N=C/c1ccc(O)c(O)c1	rCAG binder 36.7, LEDGF integ inh 45.8 | rCAG binder conf 43.3 | DNA CAG counter 22.7 | IN multimer act 11.3 | TR-FRET interf inactive | LEDGF integ conf 70.7
FC(F)(F)C1=Nc2cccc3cccc(c23)N1	rCAG binder 94, LEDGF integ inh 79, MBD2 DNA inh 34, UHRF1 binding 54 | rCAG binder conf 47 | DNA CAG counter 38 | UHRF1 ctr MBD2 inactive | MBD2 DBD conf inactive | IN multimer act 57 | TR-FRET interf inactive | LEDGF integ conf 57
CC(C)C(=O)Nc1ccccc1C(=O)N/N=C/c1ccc([N+](=O)[O-])cc1	none
NC(=O)c1sc2nc3c(c(-c4ccco4)c2c1N)CCC3	rCAG binder 43, LEDGF integ inh 43, MBD2 DNA inh 15, UHRF1 binding 47 | rCAG binder conf inactive | DNA CAG counter inactive | UHRF1 ctr MBD2 inactive | MBD2 DBD conf inactive | IN multimer act inactive | TR-FRET interf inactive | LEDGF integ conf inactive
O=C1/C(=C\c2ccco2)NC(=S)N1c1ccccc1	rCAG binder 39.9, LEDGF integ inh 15.7 | rCAG binder conf 37.7 | DNA CAG counter 16.9 | IN multimer act inactive | TR-FRET interf inactive | LEDGF integ conf 16.8
Cc1ccc(S(=O)(=O)Nc2ccc(Br)cc2/C=N/n2cnnc2)cc1	rCAG binder 45, LEDGF integ inh 17 | rCAG binder conf 39 | DNA CAG counter 13 | IN multimer act inactive | TR-FRET interf inactive | LEDGF integ conf 28

Bioassay records: PubChem, several laboratories
